The structures appear in SMILES notation. Active and inactive are the calls of the source. The calls are words filed in the database; no cut-off is given here.

Data set [1] deals with T1, Serine/threonine-protein kinase 4 (Homo sapiens, UniProt Q13043).
T1 sequence (Q13043 whole entry): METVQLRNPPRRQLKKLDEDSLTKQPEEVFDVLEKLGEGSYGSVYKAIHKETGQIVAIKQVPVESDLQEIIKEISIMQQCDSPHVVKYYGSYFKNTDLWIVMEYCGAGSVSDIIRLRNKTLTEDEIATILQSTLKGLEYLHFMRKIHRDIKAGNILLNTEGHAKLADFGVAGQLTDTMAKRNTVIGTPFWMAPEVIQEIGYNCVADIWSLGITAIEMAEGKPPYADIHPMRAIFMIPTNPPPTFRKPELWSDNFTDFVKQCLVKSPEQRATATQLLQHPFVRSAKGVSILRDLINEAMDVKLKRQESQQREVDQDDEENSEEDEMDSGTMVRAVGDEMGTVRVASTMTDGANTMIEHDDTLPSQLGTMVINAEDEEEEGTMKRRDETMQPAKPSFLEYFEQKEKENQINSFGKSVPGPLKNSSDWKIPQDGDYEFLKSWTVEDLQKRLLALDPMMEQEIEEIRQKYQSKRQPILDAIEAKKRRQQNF
Description: Inhibition of recombinant His-tagged full-length MST1 (unknown origin) expressing in Escherichia coli assessed as MOB1a phosphorylation level incubated for 30 min in the presence of 30 uM ATP by immunoblot analysis.

For data set [2], the system named is Tyrosine-protein kinase ABL1 (Homo sapiens), P00519 [F317L]. Description: Inhibition of ABL1 F317L mutant (unknown origin) assessed as remaining activity at 1 uM by Kinome scan method relative to control. The gist of the method: (§1)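 Active-site-dependent competition-binding (KINOMEscan) panel of 468 kinases, test compound at 1 μM (from a 10 mM DMSO stock). Read-out is ctrl% = (test signal − positive control signal)/(negative control signal − positive control signal) × 100. DMSO is the negative control (100%) and a control compound is the positive control (0%). Lower ctrl% means tighter binding.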

Data set [3] relates to Tyrosine-protein kinase ABL1 (Homo sapiens), P00519 [M351T]. Put plainly: Inhibition of phosphorylated ABL1 M351T mutant (unknown origin) assessed as remaining activity at 1 uM by Kinome scan method relative to control.
Data set [4] addresses Protein-tyrosine kinase 6 (Homo sapiens) (UniProt Q13882). Put plainly: Inhibition of BRK (unknown origin) assessed as remaining activity at 1 uM by Kinome scan method relative to control. The gist of the method: as §1
The target of data set [5] is Peripheral plasma membrane protein CASK (Homo sapiens) (UniProt O14936). Description: Inhibition of CASK (unknown origin) assessed as remaining activity at 1 uM by Kinome scan method relative to control. Summed up:
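Active-site-dependent competition-binding profiling (KINOMEscan) at 1 μM against a 468-kinase panel; compound supplied from a 10 mM DMSO stock. Read-out is ctrl% = (test signal − positive control signal)/(negative control signal − positive control signal) × 100. DMSO is the negative control (100%) and a control compound the positive control (0%). Lower ctrl% means tighter binding.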

The test system of data set [6] is Epidermal growth factor receptor (Homo sapiens), P00533 [L858R,T790M]. Description: Inhibition of EGFR L858R/T790M mutant (unknown origin) assessed as remaining activity at 1 uM by Kinome scan method relative to control.
Data set [7] concerns the target Receptor tyrosine-protein kinase erbB-2 (Homo sapiens) (UniProt P04626). Put plainly: Inhibition of ERBB2 (unknown origin) assessed as remaining activity at 1 uM by Kinome scan method relative to control.
For data set [8], the target named is Tyrosine-protein kinase Fyn (Homo sapiens) (UniProt P06241). Description: Inhibition of FYN (unknown origin) assessed as remaining activity at 1 uM by Kinome scan method relative to control.
Tyrosine-protein kinase Fyn (Homo sapiens), sequence (P06241 2-537 limits assumed): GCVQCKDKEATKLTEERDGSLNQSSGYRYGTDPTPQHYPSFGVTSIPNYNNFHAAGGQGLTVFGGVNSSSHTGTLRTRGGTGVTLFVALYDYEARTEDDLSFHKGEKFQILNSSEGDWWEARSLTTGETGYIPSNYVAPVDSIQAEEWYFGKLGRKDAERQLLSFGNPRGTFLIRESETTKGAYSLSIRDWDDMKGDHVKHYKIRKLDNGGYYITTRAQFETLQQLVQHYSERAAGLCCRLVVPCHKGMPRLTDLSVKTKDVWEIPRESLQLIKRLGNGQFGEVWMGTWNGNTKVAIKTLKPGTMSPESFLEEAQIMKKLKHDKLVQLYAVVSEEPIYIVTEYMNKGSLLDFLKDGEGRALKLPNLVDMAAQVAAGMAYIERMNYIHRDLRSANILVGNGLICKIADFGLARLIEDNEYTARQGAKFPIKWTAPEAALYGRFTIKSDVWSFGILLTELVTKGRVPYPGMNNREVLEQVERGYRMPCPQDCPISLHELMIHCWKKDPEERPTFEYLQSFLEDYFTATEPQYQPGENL
Data set [9] addresses Glycogen synthase kinase-3 alpha (Homo sapiens) (UniProt P49840). Put plainly: Inhibition of GSK3alpha (unknown origin) assessed as remaining activity at 1 uM by Kinome scan method relative to control.
The target in data set [10] is Mitogen-activated protein kinase kinase kinase 3 (Homo sapiens) (UniProt Q99759). Description: Inhibition of MAP3K3 (unknown origin) assessed as remaining activity at 1 uM by Kinome scan method relative to control.
Data set [11] deals with Mitogen-activated protein kinase kinase kinase kinase 3 (Homo sapiens) (UniProt Q8IVH8). Description: Inhibition of MAP4K3 (unknown origin) assessed as remaining activity at 1 uM by Kinome scan method relative to control.
Mitogen-activated protein kinase kinase kinase kinase 3 (Homo sapiens), sequence (Q8IVH8 whole entry): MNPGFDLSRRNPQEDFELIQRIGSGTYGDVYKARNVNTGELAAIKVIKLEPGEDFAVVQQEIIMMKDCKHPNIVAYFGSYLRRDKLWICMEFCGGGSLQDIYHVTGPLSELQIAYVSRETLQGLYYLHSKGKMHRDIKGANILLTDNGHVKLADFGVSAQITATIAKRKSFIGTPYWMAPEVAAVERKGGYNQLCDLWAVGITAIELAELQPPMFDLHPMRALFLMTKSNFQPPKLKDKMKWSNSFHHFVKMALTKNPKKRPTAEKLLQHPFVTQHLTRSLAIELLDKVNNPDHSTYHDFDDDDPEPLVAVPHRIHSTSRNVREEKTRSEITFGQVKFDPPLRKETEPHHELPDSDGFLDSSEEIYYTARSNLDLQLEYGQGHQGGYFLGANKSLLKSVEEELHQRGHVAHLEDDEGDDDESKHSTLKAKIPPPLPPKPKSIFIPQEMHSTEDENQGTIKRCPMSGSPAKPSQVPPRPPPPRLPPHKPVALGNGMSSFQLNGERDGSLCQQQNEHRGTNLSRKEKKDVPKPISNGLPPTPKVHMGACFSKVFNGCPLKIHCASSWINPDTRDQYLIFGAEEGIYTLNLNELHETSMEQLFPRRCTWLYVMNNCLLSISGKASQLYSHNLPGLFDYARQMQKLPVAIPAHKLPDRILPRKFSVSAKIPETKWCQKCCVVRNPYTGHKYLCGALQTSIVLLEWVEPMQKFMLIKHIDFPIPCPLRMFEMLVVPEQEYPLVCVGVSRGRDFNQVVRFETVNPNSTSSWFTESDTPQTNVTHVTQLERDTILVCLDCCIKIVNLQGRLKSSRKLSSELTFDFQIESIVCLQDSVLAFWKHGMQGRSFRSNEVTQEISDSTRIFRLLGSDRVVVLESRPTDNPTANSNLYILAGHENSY
The target of data set [12] is Serine/threonine-protein kinase 38 (Homo sapiens) (UniProt Q15208). Put plainly: Inhibition of NDR1 (unknown origin) assessed as remaining activity at 1 uM by Kinome scan method relative to control.
In data set [13] the target is Platelet-derived growth factor receptor alpha (Homo sapiens) (UniProt P16234). Put plainly: Inhibition of PDGFRalpha (unknown origin) assessed as remaining activity at 1 uM by Kinome scan method relative to control. Summed up: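 KINOMEscan active-site competition binding assay at 1 μM against 468 kinases. Ctrl% = (test − positive control)/(negative control DMSO − positive control) × 100; lower values mean tighter binding.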

The target of data set [14] is Protein kinase C eta type (Homo sapiens) (UniProt P24723). Description: Inhibition of PRKCH (unknown origin) assessed as remaining activity at 1 uM by Kinome scan method relative to control.
Protein kinase C eta type (Homo sapiens), sequence (P24723 whole entry): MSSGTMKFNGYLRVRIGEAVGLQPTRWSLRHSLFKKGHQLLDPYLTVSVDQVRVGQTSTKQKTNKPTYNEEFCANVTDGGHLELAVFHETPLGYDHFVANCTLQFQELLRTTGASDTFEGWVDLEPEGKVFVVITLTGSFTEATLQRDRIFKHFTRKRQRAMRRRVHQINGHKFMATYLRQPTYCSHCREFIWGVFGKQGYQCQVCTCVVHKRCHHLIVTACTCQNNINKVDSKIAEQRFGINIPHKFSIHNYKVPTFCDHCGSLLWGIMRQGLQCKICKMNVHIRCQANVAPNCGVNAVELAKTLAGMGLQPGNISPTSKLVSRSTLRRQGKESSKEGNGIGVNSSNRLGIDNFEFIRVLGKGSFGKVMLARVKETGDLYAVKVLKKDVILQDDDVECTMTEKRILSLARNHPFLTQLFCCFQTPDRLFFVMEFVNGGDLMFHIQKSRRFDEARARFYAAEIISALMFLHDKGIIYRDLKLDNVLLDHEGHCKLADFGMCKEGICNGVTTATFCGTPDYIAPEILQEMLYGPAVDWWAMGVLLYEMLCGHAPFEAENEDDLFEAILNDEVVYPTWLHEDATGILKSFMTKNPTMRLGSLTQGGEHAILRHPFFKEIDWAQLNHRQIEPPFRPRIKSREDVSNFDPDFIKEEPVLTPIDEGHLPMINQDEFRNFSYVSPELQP
The target in data set [15] is Serine/threonine-protein kinase PRP4 homolog (Homo sapiens) (UniProt Q13523). Put plainly: Inhibition of PRP4 (unknown origin) assessed as remaining activity at 1 uM by Kinome scan method relative to control.
In data set [16] the target is RAF proto-oncogene serine/threonine-protein kinase (Homo sapiens) (UniProt P04049). Put plainly: Inhibition of RAF1 (unknown origin) assessed as remaining activity at 1 uM by Kinome scan method relative to control.
RAF proto-oncogene serine/threonine-protein kinase (Homo sapiens), sequence (P04049 whole entry): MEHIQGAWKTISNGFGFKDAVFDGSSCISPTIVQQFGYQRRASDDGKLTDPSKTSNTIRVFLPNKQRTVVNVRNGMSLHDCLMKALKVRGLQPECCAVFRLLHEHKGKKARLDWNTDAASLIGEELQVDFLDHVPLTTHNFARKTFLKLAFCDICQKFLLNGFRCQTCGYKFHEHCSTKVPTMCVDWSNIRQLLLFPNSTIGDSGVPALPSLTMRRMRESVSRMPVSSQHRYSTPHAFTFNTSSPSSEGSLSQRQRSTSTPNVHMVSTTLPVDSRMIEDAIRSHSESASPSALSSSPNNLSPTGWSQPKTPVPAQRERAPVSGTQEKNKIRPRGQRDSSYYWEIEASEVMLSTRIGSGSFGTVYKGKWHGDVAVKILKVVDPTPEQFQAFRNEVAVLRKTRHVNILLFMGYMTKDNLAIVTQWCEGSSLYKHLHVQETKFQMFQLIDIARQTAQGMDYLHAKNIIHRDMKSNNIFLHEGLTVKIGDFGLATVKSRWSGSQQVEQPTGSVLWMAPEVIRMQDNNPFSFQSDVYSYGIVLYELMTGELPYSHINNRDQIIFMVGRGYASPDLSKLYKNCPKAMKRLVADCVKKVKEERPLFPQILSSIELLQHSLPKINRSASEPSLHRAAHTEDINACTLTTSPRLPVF
For data set [17], the target named is Serine/threonine-protein kinase SIK2 (Homo sapiens) (UniProt Q9H0K1). Put plainly: Inhibition of SIK2 (unknown origin) assessed as remaining activity at 1 uM by Kinome scan method relative to control.
Serine/threonine-protein kinase SIK2 (Homo sapiens), sequence (Q9H0K1 whole entry, looked up): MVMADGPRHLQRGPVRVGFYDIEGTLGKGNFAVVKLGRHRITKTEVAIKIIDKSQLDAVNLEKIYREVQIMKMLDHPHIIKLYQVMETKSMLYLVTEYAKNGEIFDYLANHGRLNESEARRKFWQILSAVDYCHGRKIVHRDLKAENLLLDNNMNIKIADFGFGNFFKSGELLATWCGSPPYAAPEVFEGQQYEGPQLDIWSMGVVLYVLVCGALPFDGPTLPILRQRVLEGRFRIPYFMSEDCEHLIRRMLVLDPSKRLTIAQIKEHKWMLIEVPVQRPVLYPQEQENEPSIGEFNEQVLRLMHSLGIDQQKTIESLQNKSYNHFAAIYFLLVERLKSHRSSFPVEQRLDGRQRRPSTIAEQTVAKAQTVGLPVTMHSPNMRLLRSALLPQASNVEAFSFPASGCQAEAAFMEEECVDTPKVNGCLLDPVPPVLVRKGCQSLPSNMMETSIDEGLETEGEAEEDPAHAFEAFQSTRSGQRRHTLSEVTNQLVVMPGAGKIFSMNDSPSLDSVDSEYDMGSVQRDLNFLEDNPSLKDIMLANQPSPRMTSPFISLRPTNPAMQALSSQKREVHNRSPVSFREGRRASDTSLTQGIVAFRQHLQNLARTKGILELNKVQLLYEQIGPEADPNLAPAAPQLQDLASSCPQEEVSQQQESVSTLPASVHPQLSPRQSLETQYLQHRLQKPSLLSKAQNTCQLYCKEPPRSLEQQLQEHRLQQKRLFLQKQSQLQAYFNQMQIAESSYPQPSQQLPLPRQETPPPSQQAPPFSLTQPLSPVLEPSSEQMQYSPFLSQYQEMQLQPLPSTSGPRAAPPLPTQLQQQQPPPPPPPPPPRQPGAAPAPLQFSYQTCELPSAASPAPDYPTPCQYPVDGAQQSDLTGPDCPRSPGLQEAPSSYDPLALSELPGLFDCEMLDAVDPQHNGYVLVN
Data set [18] has as its target Serine/threonine-protein kinase TNNI3K (Homo sapiens) (UniProt Q59H18). Description: Inhibition of TNNI3K (unknown origin) assessed as remaining activity at 1 uM by Kinome scan method relative to control.
Data set [19] deals with Non-receptor tyrosine-protein kinase TYK2 (Homo sapiens, UniProt P29597). Description: Inhibition of TYK2 JH2 domain (unknown origin) assessed as remaining activity at 1 uM by Kinome scan method relative to control.
Data set [20] relates to Mus musculus. Put plainly: Protection against human hepatocyte transplanted FRG mouse assessed as increase in human albumin level at 1 mg/kg, ip administrated once a day and measured within 6 weeks. The class given is functional, organism-based. The settings on record: Liver.
For data set [21], the system named is Mus musculus. Put plainly: Protection against human hepatocyte transplanted FRG mouse assessed as Fah-deficient hepatocyte survival at 1 mg/kg, ip administrated once a daily for 28 days by H&E staining based immunohistochemical analysis. The class given is functional, organism-based. The following applies: Liver, time 28.0 day.
Data set [22] concerns Mus musculus. Description: Protection against APAP induced liver injury in mouse assessed as decrease in ALT level at 1 mg/kg, ip administered at 1.5 hrs. The class given is functional, organism-based. The settings on record: Serum.
A short description of data set [23]: Toxicity in mouse assessed as cancer cell growth at 1 mg/kg, ip administered for 2 months. The class given is organism-based. The settings on record: in vivo, 1460 h. The gist of the method:
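Wild-type mice were given 1 mg/kg i.p. daily for 2 months and examined for cancer growth and serum α-fetoprotein.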

Receptor tyrosine-protein kinase erbB-2 (Homo sapiens), sequence (P04626 whole entry): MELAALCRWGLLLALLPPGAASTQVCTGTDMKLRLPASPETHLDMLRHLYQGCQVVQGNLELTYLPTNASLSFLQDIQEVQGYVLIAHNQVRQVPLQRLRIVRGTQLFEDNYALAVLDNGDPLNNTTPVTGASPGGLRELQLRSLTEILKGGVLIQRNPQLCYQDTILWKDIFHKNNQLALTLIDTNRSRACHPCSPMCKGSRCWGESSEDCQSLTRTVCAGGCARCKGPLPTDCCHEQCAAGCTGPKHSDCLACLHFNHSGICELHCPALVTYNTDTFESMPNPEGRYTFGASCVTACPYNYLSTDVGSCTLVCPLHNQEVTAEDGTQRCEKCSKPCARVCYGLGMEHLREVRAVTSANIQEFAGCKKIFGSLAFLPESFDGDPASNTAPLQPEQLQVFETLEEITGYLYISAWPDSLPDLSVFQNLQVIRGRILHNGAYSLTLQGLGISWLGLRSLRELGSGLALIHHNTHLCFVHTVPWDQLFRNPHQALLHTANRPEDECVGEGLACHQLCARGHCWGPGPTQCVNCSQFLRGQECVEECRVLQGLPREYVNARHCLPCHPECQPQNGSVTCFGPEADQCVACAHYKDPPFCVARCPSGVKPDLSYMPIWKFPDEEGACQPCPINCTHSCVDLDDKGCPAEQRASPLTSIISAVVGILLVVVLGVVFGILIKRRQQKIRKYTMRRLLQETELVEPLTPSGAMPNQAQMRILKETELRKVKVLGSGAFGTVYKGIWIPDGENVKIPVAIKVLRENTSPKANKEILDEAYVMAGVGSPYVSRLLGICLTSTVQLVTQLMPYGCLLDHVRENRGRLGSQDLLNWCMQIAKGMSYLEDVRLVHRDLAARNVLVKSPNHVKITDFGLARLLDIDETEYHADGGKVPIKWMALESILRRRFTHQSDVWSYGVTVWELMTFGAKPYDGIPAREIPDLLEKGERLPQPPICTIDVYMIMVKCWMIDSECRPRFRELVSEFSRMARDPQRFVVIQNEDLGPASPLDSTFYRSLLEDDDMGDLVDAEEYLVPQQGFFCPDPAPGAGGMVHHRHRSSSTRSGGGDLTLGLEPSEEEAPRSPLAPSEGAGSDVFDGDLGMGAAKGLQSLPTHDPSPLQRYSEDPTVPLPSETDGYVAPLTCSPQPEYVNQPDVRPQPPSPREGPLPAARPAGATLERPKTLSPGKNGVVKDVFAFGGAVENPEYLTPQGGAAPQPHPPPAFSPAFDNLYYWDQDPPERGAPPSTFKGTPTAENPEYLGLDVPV

Consider `CN1C(=O)c2sccc2N(C)c2nc(Nc3ccc(S(N)(=O)=O)cc3)ncc21`, for which the IC50 – broadly, the concentration needed to halve the response being measured – in data set [1] was 378 nM. Further, the Activity in data set [2] was 32%; in data set [3], 5.5%; in data set [4] it was 100%; in [5] it was 78%; in [6], 77%; in data set [7], 100%. Besides, the Activity was determined as 100% in data set [8]; 100% in [9]; 2% in data set [10]; 100% in data set [11]; 62% in data set [12]; 89% in data set [13]. The Activity in data set [14] was determined as 100%; in data set [15] it was 97%; in data set [16] it was 80%; in data set [17], 100%; in [18], 100%; in data set [19], 71%. In [23], the Activity entry is reported as “Non-Toxic”. Besides, the result in the data set on Mus musculus [20] and in the data set with Mus musculus [22] was Active. Further, in the data set with Mus musculus [21], the outcome was inactive.
